Shown are actives, neighbours in structure and some others; about 1.8% of the full set was active somewhere.
CHRM4 agonist – human M4 muscarinic receptor agonists, primary screen, CHO-K1 cells, Fluo-8 calcium fluorescence. Muscarinic acetylcholine receptor M4 (Homo sapiens), P08173. CHO-K1 hM4/Gqi5; vehicle 0%, full acetylcholine response 100%. activation, % at 3 µM. 360,000 tested, 0.14% active. AID 624127, 2012;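 active = activation above the run mean over all test wells plus 3 SD, cut at about 32% in these data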;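 note: peak over basal fluorescence ratio per well then scaled between controls; 0% = DMSO wells and 100% = acetylcholine at EC100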
M5 PAM – human M5 muscarinic receptor positive allosteric modulators, primary screen, CHO-K1 cells, Fluo-8 calcium fluorescence; Muscarinic acetylcholine receptor M5 (Homo sapiens), P08912; CHO-K1 hM5, ACh EC20 PAM; 0% = ACh EC20, 100% = ACh EC100; activation, % at 3 µM; 360,000 tested, 0.3% active; AID 624038, 2012;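 active = activation above the run cutoff, the mean activation of all test compounds plus 3 SD, cut at about 18% in these data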
Target sequence (P08912 whole entry, looked up): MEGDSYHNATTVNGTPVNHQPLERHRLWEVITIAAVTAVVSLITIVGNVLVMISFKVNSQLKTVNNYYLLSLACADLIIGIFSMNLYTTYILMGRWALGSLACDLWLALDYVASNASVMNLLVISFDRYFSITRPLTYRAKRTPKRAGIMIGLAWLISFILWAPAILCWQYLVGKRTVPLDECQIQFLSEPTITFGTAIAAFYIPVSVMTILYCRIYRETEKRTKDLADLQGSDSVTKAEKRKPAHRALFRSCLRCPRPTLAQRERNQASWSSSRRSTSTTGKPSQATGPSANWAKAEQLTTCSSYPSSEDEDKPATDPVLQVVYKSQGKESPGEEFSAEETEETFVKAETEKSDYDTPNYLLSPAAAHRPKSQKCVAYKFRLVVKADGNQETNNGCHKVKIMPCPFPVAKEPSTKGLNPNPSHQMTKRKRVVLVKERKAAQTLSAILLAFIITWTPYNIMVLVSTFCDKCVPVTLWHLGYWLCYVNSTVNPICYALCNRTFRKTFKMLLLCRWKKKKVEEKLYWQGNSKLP
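Test system: CHO-K1 hM5 cells / Doses: single-point, 3 µM nominal / Times: Post-acetylcholine fluorescence recording 140 s / Technique: Fluo-8 calcium fluorescence / Measure: Max/basal fluorescence ratio as % of EC20–EC100 ACh window / Benchmarks: low control EC20 acetylcholine (0%), high control EC100 acetylcholine (100%) / Replicates: one well per compound, no replicates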
M5 ag – human M5 muscarinic receptor agonists, primary screen, CHO-K1 cells, Fluo-8 calcium fluorescence; Muscarinic acetylcholine receptor M5 (Homo sapiens), P08912; CHO-K1 hM5 cells; 0% DMSO wells, 100% maximal acetylcholine response; activation, % at 3 µM; 360,000 tested, 0.19% active; AID 624037, 2012;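 active = activation above the run's mean over test compounds plus 3 SD, cut at about 23% in these data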;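 note: signal is peak over basal fluorescence ratio across the kinetic read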
M5 antag – human M5 muscarinic receptor antagonists, primary screen, CHO cells, Fluo-8 calcium fluorescence; Muscarinic acetylcholine receptor M5 (Homo sapiens), P08912; CHO-hM5 cells, ACh EC80; inhibition, % at 3 µM; 360,000 tested, 0.59% active; AID 624040, 2012;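 active = inhibition above a per-plate cutoff, the mean of that plate's test compounds plus 3 SD, cut at about 27% in these data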;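 note: 0% = acetylcholine EC80 with DMSO and 100% = DMSO without agonist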
M4 antag – human M4 muscarinic receptor antagonists, primary screen, CHO cells, Fluo-8 calcium fluorescence. CHO-hM4 cells, ACh EC80. inhibition, % at 3 µM. 360,000 tested, 0.73% active. Muscarinic acetylcholine receptor M4 (Homo sapiens), P08173;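 active = inhibition above its plate's cutoff, the mean inhibition of sample wells plus 3 SD, cut at about 27% in these data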;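 note: 0% = acetylcholine EC80 with DMSO and 100% = DMSO without agonist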
M4 PAM – human M4 muscarinic receptor positive allosteric modulators, primary screen, CHO-K1 cells, Fluo-8 calcium fluorescence; 360,000 tested, 0.4% active; CHO-K1 hM4/Gqi5, ACh EC20; 0% = ACh EC20, 100% = maximal ACh; activation, % at 3 µM;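 active = activation above its plate's cutoff, the mean activation of sample wells plus 3 SD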
Active calls of the source: *.

SMILES	CHRM4 agonist	M5 PAM	M5 ag	M5 antag	M4 antag	M4 PAM
CSCCC(NS(=O)(=O)c1ccc(Cl)cc1)C(=O)OCC(=O)c1c(C)[nH]c2ccccc12 (stereo not drawn)	15	-13	3	26	33*	-13
CCC(C)Sc1cc(-c2nc3cc(C)ccn3c2NC2CCCCC2)ccc1OC (stereo not drawn)	7	-12	-5	19	10	-10
O=C(O)CSc1nnc2c(n1)[nH]c1ccccc12	1	-11	-5	34*	3	1
Cc1cc(C)c2c(=O)n(CC(=O)Nc3cccc(F)c3)sc2n1	18	2	5	7	6	-13
Nc1cc(Cl)ccc1C(=O)OCC(=O)NCc1cccs1	2	-14	-3	8	4	11
O=C(NNCc1ccccc1)c1ccccn1	1	1	0	11	-15	3
Cc1cc(OCCCN2CCC(C(O)(c3ccccc3)c3ccccc3)CC2)ccc1Br	17	-17	-2	10	29*	-10
CCOC1=C2CN(S(=O)(=O)c3ccc(C)cc3)[C@H](c3ccccc3)C[C@H]2[C@H]2C(=O)N(c3ccccc3)C(=O)[C@H]2C1	0	1	1	2	-5	1
CCOC(=O)CNC1CC(=O)N(c2ccc(Br)cc2)C1=O (stereo not drawn)	0	21*	5	-6	1	6
CN(C)CCOC(=O)C1(c2ccccc2)CCOCC1	0	-28	-11	13	9	-6
CC1=Nn2c(nnc2C2CCCCC2)SC1	0	10	3	-2	10	31*
Nc1c(C(=O)Nc2nccs2)sc2nc(-c3cccs3)cc(C(F)(F)F)c12	21	-12	22	34*	22	-17
CCN1/C(=C/c2ccc3ccccc3[n+]2CC)C=Cc2ccccc21	7	-13	0	29*	45*	-12
Nc1nc2ccccc2cc1C(=O)NCc1ccc(-c2ccccc2)cc1	17	-17	10	31*	19	-4
CCOC(=O)C1=C(Cc2ccc(Cl)cc2)C(=O)c2ccccc2C1=O	14	2	12	18	35*	-5
COCOCCn1cc(CN2CCS(=O)(=O)N(Cc3ccc(-c4ccc(OC)c(OC)c4)cc3)C(C)C2=O)nn1 (stereo not drawn)	2	-2	0	7	-10	-1
Cc1cccc(OCc2nc(C#N)c(N3CCCC3)o2)c1	0	21*	-4	-11	-11	2
CCSc1nnc(NC(=O)CSc2nc3c(c(=O)n2CCOC)SC(C)C3)s1 (stereo not drawn)	0	-8	0	2	32*	-12
Cc1ccccc1OCC(O)Cn1c(=N)n(Cc2ccccc2)c2ccccc21 (stereo not drawn)	25	-7	5	15	27*	-28
Cc1oc(C(C)(C)C)cc1C(=O)NCc1ccc2c(c1)OCO2	2	0	1	9	-10	2
CCOc1ccc(C(=O)Nc2ccc(N3CCN(C(C)=O)CC3)cc2)cc1[N+](=O)[O-]	3	-3	1	4	-2	-3
O=C(NCc1ccco1)c1ccc(CS(=O)c2ccccc2Cl)o1 (stereo not drawn)	3	-7	0	7	-21	5
Cc1c2c(nc3c(C(=O)NC4CC4)cnn13)CCCC2	-2	6	-7	-4	-1	3
CC(=O)Nc1scc(C)c1-c1nc2ccccc2s1	0	-3	-4	10	-5	-6
Cc1nc2nc(SCC(=O)NCCCN3CCCC3)nn2c(C)c1Cc1ccccc1Cl	1	-15	-9	26	27*	-20
SMILES	CHRM4 agonist	M5 PAM	M5 ag	M5 antag	M4 antag	M4 PAM
CCC(C)(C(=O)Nc1c(C)cccc1C)N(C)C(=O)c1ccc2ccccc2n1 (stereo not drawn)	1	2	-3	6	37*	15
O=C(C1=C(O)C(=O)N(c2nccs2)C1c1ccccc1)c1cc2ccccc2o1 (stereo not drawn)	29	-24	65*	8	11	-17
CCCCN(C)C(=O)c1cccc(OC2CCN(CC(C)(C)C)CC2)c1	2	-5	-21	2	2	-3
CCOC(=O)c1sc(NCc2ccco2)c(-c2nc3ccccc3s2)c1N	2	3	1	4	-5	1
O=C(OCCN1CCCCC1)c1ccccc1Br	11	-11	-4	21	6	-16
COCCNC(=O)CN(C(=O)c1ccc(N2CCCC2)nc1)c1ccccc1	1	1	3	6	0	-4
CCC(=O)N1Cc2cc(C(=O)Nc3nccs3)nc(-c3cccc(-c4ccccc4OC)c3)c2[C@H]1CCO	23	-22	6	8	27*	-11
Cc1cccc(N2C(S)=C(C#N)C(=O)NC23CCCCC3)c1	1	3	0	-7	-13	10
CCCCC(c1nc2ccccc2[nH]1)n1c(=O)c(-c2ccccc2)nc2cc(C)c(C)cc21 (stereo not drawn)	2	-4	0	11	-2	21*
COc1ccc(-c2nc3ccccn3c2NC2CCCCC2)cc1SC1CCCCC1	3	4	1	4	28*	-12
Cc1cc(NC(=O)CN2C(=O)NC(C)(c3ccc(OC(F)F)cc3)C2=O)no1 (stereo not drawn)	10	2	19	7	6	10
CCC(=O)NCCn1ccc2ccccc21	1	0	2	2	-6	6
O=C(NC(NC(=S)Nc1ccc(Cl)cc1)C(Cl)(Cl)Cl)c1ccco1 (stereo not drawn)	12	-16	9	20	0	-1
Cn1c(CCN2CCN(c3ccccn3)CC2)nc2cc(NS(=O)(=O)c3ccc(Cl)cc3)ccc21	20	-16	-7	27*	21	-14
CCCCNc1c(-c2ccc(-c3ccc(C(C)=O)cc3)c(OC)c2)nc2cc(C)ccn12	7	-36	-10	17	25	-13
CC(=O)Nc1ccc(NC(=O)CSc2n[nH]c(-c3cccs3)n2)cc1	-1	0	-3	10	5	-3
C=CCN1C(=O)/C(=C2/Sc3ccccc3N2CC)SC1=S	-1	5	0	3	-8	-6
CN1C(=O)/C(=C/c2coc3ccc(O)cc3c2=O)SC1=S	0	-1	2	9	-4	2

From PubChem BioAssay
